# Measured values from different studies.
# Each line is one published result; the experiments were not run side by side.
# Target: Calcium/calmodulin-dependent protein kinase type 1B (PNCK, Homo sapiens, UniProt Q6P2M8)
Compound,read-out,mode,method,concentration,endpoint,value
CN1CC(Oc2cnc(C#N)cc2-c2ccn3nc(NC(=O)C4CC4)cc3c2)C1,enzyme activity,inhibitor,,1 µM,inhibition,-21%
Cc1ccc(C(=O)Nc2ccc(CN3CCN(C)CC3)c(C(F)(F)F)c2)cc1C#Cc1cnc2cccnn12,cell-free assay,,,23.5 nM,remaining signal,89%
N#CCCc1ccc2c(c1)-c1[nH]c3ccc([N+](=O)[O-])cc3c1CC(=O)N2,cell-free assay,,,0.5 µM,remaining signal,107%
Cc1sc(C(=O)NC2COC2)cc1-n1cc(NC(=O)Nc2c(F)cccc2Cl)cn1,enzyme activity,inhibitor,,10 µM,remaining activity,74.1%
CN(CCCC(F)(F)F)c1nccc(-c2cnn3ncccc23)n1,binding,,,1 µM,remaining binding,100%
Nc1ncnc2occ(-c3ccc(NC(=O)Nc4cc(C(F)(F)F)ccc4F)cc3)c12,cell-free assay,,,20 µM,remaining signal,0.5%
COc1cc(Cl)c(C(=O)N[C@@H](CN[C@H]2CC[C@@H](N)CC2)Cc2ccc(C#N)cc2)cc1-c1ccc(CN[C@H](C)c2ccc(C)cc2)o1,enzyme activity,inhibitor,,1 µM,remaining activity,98%
CN([C@@H]1CCc2c(CC(=O)O)c3ccccc3n2C1)S(=O)(=O)c1ccc(F)cc1,cell-free assay,,competition with immobilised ligand,1 µM,remaining binding,87%
O=C(Nc1cnn(-c2csc(C(=O)NC3COC3)c2)c1)Nc1ccccc1Cl,enzyme activity,inhibitor,,5 µM,remaining activity,92.1%
CCc1ccccc1C(=O)Nc1n[nH]c2c(C)c(F)c(C3C(C#N)=C(C)N(C)C(C)=C3C#N)cc12,cell-free assay,,competition with immobilised ligand,1 µM,remaining binding,100%
CC(C)(O)[C@H]1CC[C@H](Nc2ccc3ncc(-c4cccc(C(F)(F)F)c4)n3n2)CC1,enzyme activity,inhibitor,,1 µM,remaining activity,100%
